# Published values gathered from unrelated publications.
# Target: Tyrosine-protein kinase Mer (MERTK, Homo sapiens, UniProt Q12866)
# One construct used (Q12866 21-999): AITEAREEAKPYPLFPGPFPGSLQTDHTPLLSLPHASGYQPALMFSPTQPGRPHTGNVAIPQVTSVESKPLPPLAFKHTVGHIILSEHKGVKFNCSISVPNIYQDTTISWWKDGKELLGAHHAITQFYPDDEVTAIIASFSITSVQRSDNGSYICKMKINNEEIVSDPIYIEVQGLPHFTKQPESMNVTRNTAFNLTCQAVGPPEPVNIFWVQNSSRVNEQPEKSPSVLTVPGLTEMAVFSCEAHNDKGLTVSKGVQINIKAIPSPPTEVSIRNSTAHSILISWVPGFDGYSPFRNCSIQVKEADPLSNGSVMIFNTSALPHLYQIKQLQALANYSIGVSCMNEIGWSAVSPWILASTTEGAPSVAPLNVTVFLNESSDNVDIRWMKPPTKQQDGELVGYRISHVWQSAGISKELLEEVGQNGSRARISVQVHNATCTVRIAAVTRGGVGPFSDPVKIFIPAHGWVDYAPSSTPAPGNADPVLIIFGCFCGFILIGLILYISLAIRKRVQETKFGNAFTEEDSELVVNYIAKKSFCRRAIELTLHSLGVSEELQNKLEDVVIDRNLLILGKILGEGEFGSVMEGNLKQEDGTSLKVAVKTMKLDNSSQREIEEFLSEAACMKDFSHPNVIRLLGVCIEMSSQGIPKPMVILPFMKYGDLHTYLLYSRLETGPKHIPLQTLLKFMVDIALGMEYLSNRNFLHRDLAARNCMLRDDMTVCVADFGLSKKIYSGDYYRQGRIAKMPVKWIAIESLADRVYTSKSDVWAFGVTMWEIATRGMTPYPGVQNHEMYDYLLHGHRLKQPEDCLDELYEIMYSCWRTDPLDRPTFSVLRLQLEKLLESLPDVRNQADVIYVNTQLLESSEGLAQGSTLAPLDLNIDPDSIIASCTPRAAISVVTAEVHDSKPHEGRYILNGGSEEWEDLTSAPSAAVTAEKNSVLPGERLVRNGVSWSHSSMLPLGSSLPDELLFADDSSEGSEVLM
Structure (SMILES),assay,setting,quantity,result
Cn1cncc1[C@@](O)(COc1ccc(C#N)cc1-c1ccc(OC(F)(F)F)cc1)c1ccc(C#N)cc1,"cell-free assay, competition with immobilised ligand",1 µM,remaining binding,69%
COc1cc(Nc2ncc(F)c(Nc3ccc4c(n3)NC(=O)C(C)(C)O4)n2)cc(OC)c1OC,"binding, competition with immobilised ligand",10 µM,inhibition,100%
Cc1nn(C)cc1-c1nc2c(N3CCN(Cc4ccc(Cl)cc4)CC3)c(Cl)cnc2[nH]1,"binding, competition with immobilised ligand",1 µM,remaining binding,100%
COc1ncccc1-c1cnn2ccc(N3CCN(C(=O)OC(C)C)CC3)nc12,"binding, competition with immobilised ligand",1 µM,remaining binding,100%
O=c1[nH]c2ccccc2n1C1CCN(Cc2ccc(-c3[nH]c4cc5ncnc5cc4nc3-c3ccccc3)cc2)CC1,cell-free assay,0.5 µM,remaining signal,96.2%
Cn1cc(-c2cccc(N3CCc4c(sc5c4CC(C)(C)C5)C3=O)c2CO)cc(Nc2ccncn2)c1=O,"enzyme activity, inhibitor",1 µM,inhibition,1%
Nc1ncc(-c2nc(N3CCOCC3)nc(N3CCOCC3)n2)c(C(F)F)n1,"binding, competition with immobilised ligand",10 µM,remaining binding,87%
CC(C)(C)c1cc(C=C(C#N)C#N)cc(Br)c1O,"enzyme activity, inhibitor",0.5 µM,remaining activity,97.3%
C#Cc1n[nH]c2c(-c3cn(C(C)c4ccccn4)c(=O)[nH]c3=O)cc(F)cc12 (centres unmarked),"enzyme activity, inhibitor",1 µM,inhibition,99.6%
N#CC1(c2ccccn2)CCN(Cc2cc(C(=O)O)c(=O)n3ccccc23)CC1,"cell-free assay, competition with immobilised ligand",1 µM,remaining binding,100%
Cn1cc(-c2cc(F)cc(N3CCn4c(cc5c4CCCC5)C3=O)c2CO)cc(Nc2ccc(N3CCN(C4COC4)CC3)cn2)c1=O,"enzyme activity, inhibitor",0.1 µM,inhibition,11%
